Assay results published in the M2OR odorant receptor database.
Positions count from the first letter of the chain named.

How the values were obtained:
Settings in all cases: stereoisomer not certain
[1] = system: T1, O4F15 S149F
T1 sequence (whole entry): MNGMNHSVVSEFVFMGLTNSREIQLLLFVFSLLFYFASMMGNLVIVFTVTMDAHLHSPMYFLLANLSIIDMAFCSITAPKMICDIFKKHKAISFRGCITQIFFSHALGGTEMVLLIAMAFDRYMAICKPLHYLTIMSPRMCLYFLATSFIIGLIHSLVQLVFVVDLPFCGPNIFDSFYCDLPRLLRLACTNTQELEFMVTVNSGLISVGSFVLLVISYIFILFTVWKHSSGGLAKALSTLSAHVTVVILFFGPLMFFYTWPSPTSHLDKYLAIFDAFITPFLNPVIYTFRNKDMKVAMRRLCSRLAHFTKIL
Procedure, shortened: (§1)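 Assay methods differ from source to source, frequently being transient luciferase assays in mammalian cell lines. For each receptor–molecule pair, the label responsive (active) applies when the original authors judged the measured signal statistically different from baseline, and non-responsive (inactive) applies otherwise.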

[2] = system: T2, O4F17
T2 sequence (whole entry): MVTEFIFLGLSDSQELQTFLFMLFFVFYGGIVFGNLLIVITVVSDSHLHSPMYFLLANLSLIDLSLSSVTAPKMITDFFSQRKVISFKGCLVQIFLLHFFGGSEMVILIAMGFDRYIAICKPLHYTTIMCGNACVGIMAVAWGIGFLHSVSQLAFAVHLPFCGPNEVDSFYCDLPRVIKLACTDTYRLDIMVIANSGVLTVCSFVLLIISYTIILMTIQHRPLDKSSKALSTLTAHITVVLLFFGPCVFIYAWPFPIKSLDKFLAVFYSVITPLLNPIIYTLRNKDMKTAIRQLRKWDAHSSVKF
Procedure, shortened: as §1

[3] = system: T3, O4F17; remark: listed apart in the source
T3 sequence (whole entry): T2 sequence (whole entry) with E15G, Q293R
Procedure, shortened: as §1

[4] = system: T4, O4F21 F44L
T4 sequence (whole entry): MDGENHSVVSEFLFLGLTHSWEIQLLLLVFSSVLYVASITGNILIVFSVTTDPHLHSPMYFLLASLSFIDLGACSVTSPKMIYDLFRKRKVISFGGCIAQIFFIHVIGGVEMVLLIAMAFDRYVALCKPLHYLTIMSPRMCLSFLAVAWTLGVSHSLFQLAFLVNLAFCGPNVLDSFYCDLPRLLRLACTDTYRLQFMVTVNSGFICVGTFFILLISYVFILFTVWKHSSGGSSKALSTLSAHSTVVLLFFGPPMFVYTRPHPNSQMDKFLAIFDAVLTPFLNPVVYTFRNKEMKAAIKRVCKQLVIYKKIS
Procedure, shortened: as §1

[5] = system: T5, O51A7 E8D
T5 sequence (whole entry): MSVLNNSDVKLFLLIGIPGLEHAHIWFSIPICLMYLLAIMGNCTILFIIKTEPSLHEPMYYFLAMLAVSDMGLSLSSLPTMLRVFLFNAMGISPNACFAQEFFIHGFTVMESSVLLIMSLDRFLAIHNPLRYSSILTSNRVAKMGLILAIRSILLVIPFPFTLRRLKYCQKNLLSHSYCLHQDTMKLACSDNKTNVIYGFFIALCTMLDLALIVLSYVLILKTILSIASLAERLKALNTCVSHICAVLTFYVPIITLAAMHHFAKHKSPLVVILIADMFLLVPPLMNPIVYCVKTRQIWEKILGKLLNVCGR
Procedure, shortened: as §1

[6] = system: T6, O51B2 C120R C209S P283S
T6 sequence (whole entry): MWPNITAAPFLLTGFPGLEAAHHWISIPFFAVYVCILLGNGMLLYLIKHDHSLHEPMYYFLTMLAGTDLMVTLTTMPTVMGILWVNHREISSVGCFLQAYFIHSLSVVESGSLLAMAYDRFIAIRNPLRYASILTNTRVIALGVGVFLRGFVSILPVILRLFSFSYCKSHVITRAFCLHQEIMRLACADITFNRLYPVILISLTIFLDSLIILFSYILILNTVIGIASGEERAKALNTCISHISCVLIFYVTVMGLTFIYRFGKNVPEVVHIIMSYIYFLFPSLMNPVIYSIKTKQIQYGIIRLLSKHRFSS
Procedure, shortened: as §1

[7] = system: T7, O51B4 M147T
T7 sequence (whole entry): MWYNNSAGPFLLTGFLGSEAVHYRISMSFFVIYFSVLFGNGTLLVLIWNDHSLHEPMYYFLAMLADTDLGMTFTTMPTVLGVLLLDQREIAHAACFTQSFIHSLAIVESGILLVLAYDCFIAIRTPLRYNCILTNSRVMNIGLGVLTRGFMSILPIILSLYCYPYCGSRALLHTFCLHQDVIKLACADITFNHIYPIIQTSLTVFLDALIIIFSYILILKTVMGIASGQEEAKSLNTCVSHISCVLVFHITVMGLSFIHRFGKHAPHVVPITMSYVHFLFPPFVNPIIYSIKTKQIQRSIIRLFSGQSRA
Procedure, shortened: as §1

[8] = system: T8, O51B4
T8 sequence (whole entry): T7 sequence (whole entry) with V36I
Procedure, shortened: as §1

[9] = system: T9, O51B5 G5S I102T P160L
T9 sequence (whole entry): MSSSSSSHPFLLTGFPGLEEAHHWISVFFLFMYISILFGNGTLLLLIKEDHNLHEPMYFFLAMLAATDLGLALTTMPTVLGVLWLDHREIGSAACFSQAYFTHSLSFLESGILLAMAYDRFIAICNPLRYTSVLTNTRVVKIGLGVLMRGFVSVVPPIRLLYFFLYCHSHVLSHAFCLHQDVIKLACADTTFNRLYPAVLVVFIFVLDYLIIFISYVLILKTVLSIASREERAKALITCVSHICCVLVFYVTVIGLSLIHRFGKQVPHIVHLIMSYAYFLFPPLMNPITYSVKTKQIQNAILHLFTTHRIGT
Procedure, shortened: as §1

[10] = system: T10, O51D1 I89V
T10 sequence (whole entry): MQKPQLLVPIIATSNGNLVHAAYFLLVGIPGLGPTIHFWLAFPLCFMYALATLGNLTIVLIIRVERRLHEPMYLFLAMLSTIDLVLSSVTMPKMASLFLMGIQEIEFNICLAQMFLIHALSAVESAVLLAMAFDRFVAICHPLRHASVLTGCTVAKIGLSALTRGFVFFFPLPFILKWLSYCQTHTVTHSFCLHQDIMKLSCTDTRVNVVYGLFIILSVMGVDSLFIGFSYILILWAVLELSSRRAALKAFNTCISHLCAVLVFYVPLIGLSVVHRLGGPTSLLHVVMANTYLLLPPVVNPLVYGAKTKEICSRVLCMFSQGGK
Procedure, shortened: as §1

[11] = system: T11, O51F1
T11 sequence (whole entry): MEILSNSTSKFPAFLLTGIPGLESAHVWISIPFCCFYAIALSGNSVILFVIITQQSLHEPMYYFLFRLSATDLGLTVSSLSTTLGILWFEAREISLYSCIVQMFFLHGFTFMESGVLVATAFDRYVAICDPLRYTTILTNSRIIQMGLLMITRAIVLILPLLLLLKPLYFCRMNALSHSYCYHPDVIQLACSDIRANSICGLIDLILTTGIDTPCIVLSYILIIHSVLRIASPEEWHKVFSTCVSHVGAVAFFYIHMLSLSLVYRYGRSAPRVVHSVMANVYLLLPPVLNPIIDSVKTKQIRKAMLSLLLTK
Procedure, shortened: as §1

[12] = system: T12, O51F1; remark: listed apart in the source
T12 sequence (whole entry): T11 sequence (whole entry) with A13T
Procedure, shortened: as §1

[13] = system: T13, O51F2 Y341S
T13 sequence (whole entry): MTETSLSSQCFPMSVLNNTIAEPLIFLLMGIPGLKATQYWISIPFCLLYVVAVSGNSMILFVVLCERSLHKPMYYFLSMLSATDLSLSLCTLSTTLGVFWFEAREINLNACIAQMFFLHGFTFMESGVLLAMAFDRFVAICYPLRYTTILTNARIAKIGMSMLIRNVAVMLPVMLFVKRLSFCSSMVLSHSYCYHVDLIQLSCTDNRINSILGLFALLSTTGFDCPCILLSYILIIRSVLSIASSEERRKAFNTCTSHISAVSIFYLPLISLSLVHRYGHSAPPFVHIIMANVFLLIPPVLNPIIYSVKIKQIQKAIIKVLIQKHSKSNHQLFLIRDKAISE
Procedure, shortened: as §1

[14] = system: T14, O51G1
T14 sequence (whole entry): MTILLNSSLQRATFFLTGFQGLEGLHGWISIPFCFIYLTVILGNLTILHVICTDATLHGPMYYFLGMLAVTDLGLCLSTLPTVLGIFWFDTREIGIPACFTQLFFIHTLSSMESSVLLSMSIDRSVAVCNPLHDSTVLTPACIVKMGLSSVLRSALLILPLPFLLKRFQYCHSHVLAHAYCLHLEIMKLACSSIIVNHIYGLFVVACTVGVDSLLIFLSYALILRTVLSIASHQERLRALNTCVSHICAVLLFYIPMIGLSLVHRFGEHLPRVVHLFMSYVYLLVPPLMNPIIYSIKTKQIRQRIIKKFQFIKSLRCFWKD
Procedure, shortened: as §1

[15] = system: T15, O51I1 V164L
T15 sequence (whole entry): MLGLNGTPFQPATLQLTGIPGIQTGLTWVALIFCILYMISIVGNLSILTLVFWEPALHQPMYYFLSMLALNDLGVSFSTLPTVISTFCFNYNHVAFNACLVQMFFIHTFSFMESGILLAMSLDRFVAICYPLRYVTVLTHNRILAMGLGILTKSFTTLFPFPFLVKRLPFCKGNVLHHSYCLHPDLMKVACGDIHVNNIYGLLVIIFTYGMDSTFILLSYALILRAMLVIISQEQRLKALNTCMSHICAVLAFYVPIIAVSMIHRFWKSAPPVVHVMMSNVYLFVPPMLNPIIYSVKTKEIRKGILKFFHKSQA
Procedure, shortened: as §1

[16] = system: T16, O51J1 R75H I202V
T16 sequence (whole entry): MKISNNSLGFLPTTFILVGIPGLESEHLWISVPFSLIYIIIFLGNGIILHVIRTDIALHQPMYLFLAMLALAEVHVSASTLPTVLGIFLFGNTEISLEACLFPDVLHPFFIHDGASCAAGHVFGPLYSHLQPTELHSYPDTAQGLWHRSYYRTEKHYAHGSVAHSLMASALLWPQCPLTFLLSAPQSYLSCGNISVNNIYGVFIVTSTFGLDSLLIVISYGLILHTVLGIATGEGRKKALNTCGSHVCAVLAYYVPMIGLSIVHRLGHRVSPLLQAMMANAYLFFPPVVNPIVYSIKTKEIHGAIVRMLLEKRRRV
Procedure, shortened: as §1

[17] = system: T17, O51L1
T17 sequence (whole entry): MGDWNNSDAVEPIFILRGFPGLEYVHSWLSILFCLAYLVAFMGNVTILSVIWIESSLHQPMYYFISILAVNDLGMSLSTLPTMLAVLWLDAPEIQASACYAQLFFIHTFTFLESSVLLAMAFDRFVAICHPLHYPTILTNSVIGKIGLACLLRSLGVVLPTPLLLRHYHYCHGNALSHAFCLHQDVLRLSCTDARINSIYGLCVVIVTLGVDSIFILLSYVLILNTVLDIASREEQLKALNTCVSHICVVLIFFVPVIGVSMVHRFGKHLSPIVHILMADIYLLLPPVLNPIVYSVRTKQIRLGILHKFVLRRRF
Procedure, shortened: as §1

[18] = system: T18, O51T1
T18 sequence (whole entry): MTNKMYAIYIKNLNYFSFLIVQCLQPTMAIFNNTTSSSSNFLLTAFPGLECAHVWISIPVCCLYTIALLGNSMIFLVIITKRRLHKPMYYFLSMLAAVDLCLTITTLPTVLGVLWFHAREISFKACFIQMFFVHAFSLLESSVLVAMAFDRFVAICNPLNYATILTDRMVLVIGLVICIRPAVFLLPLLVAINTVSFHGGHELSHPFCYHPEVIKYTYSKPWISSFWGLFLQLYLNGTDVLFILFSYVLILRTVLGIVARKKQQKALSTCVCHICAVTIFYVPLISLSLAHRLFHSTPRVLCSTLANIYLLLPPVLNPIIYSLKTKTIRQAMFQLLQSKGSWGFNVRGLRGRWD
Procedure, shortened: as §1

[19] = system: T19, O51V1 L36F N51T G96W
T19 sequence (whole entry): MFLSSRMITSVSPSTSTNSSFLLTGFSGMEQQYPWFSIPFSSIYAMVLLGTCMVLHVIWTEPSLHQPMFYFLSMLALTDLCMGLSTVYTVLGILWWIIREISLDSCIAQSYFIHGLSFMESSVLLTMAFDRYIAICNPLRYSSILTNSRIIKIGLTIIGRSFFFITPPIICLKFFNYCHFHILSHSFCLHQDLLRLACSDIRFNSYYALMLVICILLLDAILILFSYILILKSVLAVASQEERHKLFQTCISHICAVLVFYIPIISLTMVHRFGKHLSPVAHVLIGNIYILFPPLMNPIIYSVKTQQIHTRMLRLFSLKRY
Procedure, shortened: as §1

[20] = system: O51J1
Procedure, shortened: as §1

Measured: odorant receptor agonist call

Sequence of O51J1 (as listed by the source): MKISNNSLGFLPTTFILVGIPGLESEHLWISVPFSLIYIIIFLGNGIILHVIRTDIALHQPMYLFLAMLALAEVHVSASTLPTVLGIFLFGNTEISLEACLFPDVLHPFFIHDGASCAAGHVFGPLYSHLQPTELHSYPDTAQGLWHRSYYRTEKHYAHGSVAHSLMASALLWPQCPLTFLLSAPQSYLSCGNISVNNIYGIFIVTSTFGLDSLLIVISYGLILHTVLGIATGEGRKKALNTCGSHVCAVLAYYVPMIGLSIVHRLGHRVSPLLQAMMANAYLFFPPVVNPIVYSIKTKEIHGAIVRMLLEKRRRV

CCC1OC(C)=C(O)C1=O (centres undefined)
not listed: [20]
inactive: all other assays above

CC1=C(O)C(=O)OC1C (centres undefined)
not listed: [20]
inactive: all other assays above

CCC1OC(=O)C(O)=C1C (centres undefined)
not listed: [20]
inactive: all other assays above

CCCC(C)=CC(=O)O
inactive: [20]

Cc1cnc(C)c(C)n1
not listed: [20]
inactive: all other assays above

C=C(C)C1CCC(C)C(=O)C1 (centres undefined)
inactive: [11] | [12]
